Activity calls are given as the source filed them. The calls are words filed in the database; no cut-off is given here.
Experiments:
[1] = molecular target: T1, Ephrin type-B receptor 4 (Homo sapiens) (UniProt P54760); experiment: Inhibition of EphB4 at 30 uM in presence of 30 uM ATP
T1 sequence (whole entry): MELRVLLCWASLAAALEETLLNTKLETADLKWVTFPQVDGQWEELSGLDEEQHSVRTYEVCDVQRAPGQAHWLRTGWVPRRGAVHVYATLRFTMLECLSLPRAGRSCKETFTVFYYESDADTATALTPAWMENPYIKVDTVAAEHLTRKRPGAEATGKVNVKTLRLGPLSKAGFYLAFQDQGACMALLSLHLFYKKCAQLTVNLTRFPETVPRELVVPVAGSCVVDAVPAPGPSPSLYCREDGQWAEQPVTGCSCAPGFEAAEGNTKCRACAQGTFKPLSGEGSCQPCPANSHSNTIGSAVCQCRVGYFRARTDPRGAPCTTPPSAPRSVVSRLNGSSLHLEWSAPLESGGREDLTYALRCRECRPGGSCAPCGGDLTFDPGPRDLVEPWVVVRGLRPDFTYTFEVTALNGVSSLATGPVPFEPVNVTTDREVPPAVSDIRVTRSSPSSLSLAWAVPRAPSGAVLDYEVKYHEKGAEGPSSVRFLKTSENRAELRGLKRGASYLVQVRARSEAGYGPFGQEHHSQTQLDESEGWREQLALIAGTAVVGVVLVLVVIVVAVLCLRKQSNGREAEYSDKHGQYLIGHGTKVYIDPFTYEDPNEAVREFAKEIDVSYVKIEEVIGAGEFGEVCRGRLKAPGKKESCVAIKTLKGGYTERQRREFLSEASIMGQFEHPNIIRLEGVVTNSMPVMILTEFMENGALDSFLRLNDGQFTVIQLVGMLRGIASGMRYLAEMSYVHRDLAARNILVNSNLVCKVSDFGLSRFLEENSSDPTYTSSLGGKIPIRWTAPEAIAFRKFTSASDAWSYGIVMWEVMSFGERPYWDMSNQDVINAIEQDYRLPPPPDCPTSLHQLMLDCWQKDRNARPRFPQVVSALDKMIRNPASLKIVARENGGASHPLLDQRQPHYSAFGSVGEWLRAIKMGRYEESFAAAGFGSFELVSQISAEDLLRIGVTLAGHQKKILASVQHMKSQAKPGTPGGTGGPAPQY
Outline: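 EphB4 kinase, FRET enzymatic assay run in house with a commercial EphB4 assay kit. ATP at 30 μM, compound at 30 μM. Read-out is percent inhibition at that single concentration.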

Ephrin type-B receptor 4 [2] = molecular target: T2, Ephrin type-B receptor 4 (Homo sapiens, UniProt P54760); experiment: Inhibition of EphB4 in presence of 1 uM radiolabeled ATP
T2 sequence (P54760 whole entry): T1 sequence (whole entry)
Outline: (§1)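 Radiometric enzymatic assay run by a contract lab (Reaction Biology) on the recombinant catalytic domain of each kinase, with radiolabeled ATP at 1 μM. IC50 taken from a 10-dose response.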

Ephrin type-B receptor 4 [3] = molecular target: T2, Ephrin type-B receptor 4; experiment: Inhibition of EphB4 by FRET assay in presence of 30 uM ATP
Outline: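 In-house FRET enzymatic assay of EphB4 using a commercial EphB4 kit, ATP 30 μM. IC50 derived from concentration-response.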

[4] = molecular target: Tyrosine-protein kinase Lck (Homo sapiens, UniProt P06239); experiment: Inhibition of recombinant Lck catalytic domain in presence of 1 uM radiolabeled ATP; outline: as §1
Chain of Tyrosine-protein kinase Lck (P06239 whole entry, the tested form may be a part): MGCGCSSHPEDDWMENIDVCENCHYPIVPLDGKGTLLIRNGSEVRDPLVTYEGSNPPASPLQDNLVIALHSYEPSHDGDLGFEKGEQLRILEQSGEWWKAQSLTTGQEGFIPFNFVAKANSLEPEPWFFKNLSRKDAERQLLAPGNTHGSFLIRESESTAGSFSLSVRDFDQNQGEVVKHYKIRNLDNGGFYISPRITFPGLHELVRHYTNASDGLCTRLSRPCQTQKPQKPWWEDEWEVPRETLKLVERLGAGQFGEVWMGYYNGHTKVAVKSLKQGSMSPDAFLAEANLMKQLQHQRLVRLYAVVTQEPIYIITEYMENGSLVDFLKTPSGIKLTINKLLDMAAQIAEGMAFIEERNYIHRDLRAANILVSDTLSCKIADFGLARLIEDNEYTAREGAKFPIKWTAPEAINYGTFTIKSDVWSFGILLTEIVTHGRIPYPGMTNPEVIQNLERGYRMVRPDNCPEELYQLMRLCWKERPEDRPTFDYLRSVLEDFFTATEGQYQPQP

[5] = molecular target: Tyrosine-protein kinase ABL1 (Homo sapiens, UniProt P00519); experiment: Inhibition of recombinant Abl1 catalytic domain in presence of 1 uM radiolabeled ATP; outline: as §1
Chain of Tyrosine-protein kinase ABL1 (P00519 whole entry, the tested form may be a part): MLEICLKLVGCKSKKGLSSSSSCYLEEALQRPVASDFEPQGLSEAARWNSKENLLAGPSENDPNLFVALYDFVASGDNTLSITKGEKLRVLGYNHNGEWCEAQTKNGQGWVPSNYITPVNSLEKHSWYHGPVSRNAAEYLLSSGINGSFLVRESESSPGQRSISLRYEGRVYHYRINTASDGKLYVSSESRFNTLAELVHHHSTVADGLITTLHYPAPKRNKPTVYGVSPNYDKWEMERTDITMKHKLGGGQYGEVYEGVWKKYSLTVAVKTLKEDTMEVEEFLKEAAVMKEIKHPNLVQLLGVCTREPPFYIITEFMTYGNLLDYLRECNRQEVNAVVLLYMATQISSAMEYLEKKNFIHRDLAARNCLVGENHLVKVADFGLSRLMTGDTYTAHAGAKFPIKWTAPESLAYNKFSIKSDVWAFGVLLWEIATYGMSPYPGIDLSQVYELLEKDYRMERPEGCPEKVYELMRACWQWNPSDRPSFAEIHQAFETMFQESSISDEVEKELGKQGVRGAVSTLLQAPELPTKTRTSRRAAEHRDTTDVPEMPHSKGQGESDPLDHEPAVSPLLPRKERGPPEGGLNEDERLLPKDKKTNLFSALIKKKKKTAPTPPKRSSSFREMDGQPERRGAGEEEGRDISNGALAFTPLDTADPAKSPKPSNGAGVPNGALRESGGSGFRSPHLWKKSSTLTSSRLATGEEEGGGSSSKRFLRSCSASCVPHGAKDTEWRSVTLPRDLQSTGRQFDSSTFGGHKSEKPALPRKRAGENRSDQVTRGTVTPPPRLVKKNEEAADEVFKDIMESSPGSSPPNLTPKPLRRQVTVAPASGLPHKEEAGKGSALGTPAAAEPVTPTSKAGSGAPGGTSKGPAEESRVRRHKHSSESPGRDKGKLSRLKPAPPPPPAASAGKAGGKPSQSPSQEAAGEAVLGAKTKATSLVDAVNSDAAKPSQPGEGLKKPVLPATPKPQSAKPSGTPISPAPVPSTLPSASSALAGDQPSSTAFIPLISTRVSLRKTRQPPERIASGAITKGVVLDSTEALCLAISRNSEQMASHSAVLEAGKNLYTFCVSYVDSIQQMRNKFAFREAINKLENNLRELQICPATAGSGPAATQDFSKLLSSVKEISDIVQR

Ephrin type-B receptor 4 [6] = molecular target: T2, Ephrin type-B receptor 4; experiment: Inhibition of human full length EphB4 expressed in MEF cells assessed as inhibition of human ephrin B2/FC chimera-stimulated receptor autophosphorylation; assay type: cell-based
Outline: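 Cellular EphB4 phosphorylation assay run by a contract lab (ProQinase) in murine embryonal fibroblasts (MEF) expressing exogenous full-length human EphB4. Cells were stimulated 2 h with human Ephrin-B2/Fc chimera to induce receptor tyrosine autophosphorylation. Read-out is inhibition of that autophosphorylation.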

[7] = molecular target: Epidermal growth factor receptor (Homo sapiens, UniProt P00533); experiment: Inhibition of recombinant EGFR catalytic domain in presence of 1 uM radiolabeled ATP; outline: as §1
Chain of Epidermal growth factor receptor (P00533 whole entry, the tested form may be a part): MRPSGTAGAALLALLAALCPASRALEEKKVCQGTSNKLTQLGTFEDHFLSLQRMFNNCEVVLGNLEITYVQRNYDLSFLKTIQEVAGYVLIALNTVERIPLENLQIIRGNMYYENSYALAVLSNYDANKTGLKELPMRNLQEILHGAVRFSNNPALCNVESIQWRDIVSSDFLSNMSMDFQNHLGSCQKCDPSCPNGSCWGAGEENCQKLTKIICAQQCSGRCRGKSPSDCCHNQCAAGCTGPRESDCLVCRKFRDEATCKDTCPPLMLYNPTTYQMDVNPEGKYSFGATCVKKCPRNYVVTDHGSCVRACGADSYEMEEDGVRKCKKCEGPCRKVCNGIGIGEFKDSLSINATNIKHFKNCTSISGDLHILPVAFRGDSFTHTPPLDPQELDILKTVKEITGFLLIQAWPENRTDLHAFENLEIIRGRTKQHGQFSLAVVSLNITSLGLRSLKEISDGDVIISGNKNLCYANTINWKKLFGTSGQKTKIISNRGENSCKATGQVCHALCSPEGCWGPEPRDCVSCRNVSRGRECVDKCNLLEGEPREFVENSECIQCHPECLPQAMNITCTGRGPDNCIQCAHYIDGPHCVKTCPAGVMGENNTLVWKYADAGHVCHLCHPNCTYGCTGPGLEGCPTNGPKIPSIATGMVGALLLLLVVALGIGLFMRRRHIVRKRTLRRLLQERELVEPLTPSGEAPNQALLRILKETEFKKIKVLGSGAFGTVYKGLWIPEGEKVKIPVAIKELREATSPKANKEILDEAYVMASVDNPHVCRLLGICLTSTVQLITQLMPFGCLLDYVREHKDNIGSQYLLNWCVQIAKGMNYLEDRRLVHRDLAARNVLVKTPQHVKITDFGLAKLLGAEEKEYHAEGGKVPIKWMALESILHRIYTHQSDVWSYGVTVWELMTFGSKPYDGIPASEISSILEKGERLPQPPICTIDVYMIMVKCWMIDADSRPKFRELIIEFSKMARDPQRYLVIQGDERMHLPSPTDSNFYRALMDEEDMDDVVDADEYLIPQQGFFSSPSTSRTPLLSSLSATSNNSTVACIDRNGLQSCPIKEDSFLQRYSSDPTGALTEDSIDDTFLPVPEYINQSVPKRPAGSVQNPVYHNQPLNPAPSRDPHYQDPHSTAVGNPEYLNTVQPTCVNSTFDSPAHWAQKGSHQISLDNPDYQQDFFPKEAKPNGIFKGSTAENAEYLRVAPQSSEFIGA

[8] = molecular target: Proto-oncogene tyrosine-protein kinase Src (Homo sapiens, UniProt P12931); experiment: Inhibition of recombinant Src catalytic domain in presence of 1 uM radiolabeled ATP; outline: as §1
Chain of Proto-oncogene tyrosine-protein kinase Src (P12931 2-536 limits assumed): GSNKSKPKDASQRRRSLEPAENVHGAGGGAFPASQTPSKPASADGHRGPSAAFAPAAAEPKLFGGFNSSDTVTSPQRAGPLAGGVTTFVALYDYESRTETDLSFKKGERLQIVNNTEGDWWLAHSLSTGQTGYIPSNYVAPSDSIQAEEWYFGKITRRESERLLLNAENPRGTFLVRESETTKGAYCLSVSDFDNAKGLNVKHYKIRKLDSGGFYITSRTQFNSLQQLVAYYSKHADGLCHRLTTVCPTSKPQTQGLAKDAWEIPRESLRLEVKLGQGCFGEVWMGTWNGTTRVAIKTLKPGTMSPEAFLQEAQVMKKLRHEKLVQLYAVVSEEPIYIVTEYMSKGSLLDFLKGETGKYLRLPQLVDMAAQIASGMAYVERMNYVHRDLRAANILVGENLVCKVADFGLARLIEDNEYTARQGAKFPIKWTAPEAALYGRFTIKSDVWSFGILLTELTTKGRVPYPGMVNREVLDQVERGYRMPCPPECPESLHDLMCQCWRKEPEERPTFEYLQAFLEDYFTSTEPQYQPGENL

[9] = molecular target: Insulin-like growth factor 1 receptor (Homo sapiens) (UniProt P08069); experiment: Inhibition of recombinant IGF1R catalytic domain in presence of 1 uM radiolabeled ATP; outline: as §1
Chain of Insulin-like growth factor 1 receptor (Homo sapiens) (P08069 31-736 limits assumed): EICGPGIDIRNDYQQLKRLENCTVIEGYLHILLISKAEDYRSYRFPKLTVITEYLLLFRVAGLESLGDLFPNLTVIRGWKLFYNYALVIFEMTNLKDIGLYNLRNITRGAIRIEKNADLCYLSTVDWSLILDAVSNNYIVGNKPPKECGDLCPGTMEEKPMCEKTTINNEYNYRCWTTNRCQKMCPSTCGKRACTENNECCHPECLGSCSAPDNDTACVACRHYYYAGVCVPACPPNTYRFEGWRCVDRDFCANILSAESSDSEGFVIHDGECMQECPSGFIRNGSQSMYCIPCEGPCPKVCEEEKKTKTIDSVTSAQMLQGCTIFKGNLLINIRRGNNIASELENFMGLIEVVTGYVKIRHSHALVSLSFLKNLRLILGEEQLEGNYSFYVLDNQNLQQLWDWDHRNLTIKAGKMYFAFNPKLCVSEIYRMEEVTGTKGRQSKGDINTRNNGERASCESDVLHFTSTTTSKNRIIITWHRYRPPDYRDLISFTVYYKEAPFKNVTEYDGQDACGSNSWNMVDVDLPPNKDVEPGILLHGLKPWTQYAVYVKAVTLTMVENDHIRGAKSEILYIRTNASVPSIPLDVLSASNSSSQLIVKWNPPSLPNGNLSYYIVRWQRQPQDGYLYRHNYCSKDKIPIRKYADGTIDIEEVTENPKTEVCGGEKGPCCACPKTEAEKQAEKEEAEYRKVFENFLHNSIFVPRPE
Chain of Insulin-like growth factor 1 receptor (Homo sapiens) (P08069 741-1367 limits assumed): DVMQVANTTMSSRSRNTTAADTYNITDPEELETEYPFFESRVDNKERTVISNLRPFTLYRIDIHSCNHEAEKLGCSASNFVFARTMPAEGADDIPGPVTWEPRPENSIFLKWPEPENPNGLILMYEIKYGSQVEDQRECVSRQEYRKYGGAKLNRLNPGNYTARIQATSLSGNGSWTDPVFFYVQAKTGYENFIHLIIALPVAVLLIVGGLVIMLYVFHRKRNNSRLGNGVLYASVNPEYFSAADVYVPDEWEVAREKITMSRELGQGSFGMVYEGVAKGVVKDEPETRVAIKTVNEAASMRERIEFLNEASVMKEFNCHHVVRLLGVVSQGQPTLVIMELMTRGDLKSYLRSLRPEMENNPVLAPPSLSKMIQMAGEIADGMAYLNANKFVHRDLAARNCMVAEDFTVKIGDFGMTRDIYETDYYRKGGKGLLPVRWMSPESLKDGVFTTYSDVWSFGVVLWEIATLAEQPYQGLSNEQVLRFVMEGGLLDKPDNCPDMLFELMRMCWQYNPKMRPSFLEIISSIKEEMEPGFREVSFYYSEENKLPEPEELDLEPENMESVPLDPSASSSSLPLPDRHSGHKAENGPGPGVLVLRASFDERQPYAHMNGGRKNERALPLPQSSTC

| Structure (SMILES) | inhibition [1] [%] | IC50 (Ephrin type-B receptor 4 [2]) [nM] | also measured |
| --- | --- | --- | --- |
| COc1ccc(-n2c(=O)c3c(c4c(N)ncnc42)CCCC3)cc1 | 37 | – | – |
| COc1ccccc1-n1c(=O)c2c(c3c(N)ncnc31)CCCC2 | 5 | – | – |
| COc1cccc(-n2c(=O)c3c(c4c(N)ncnc42)CCCC3)c1 | 75 | 5200 | IC50 (Ephrin type-B receptor 4 [3]): 9400 nM |
| COc1ccccc1-n1c(=O)c2c(c3c(N)ncnc31)CC(C)(C)OC2 | 0 | – | – |
| Cc1ccccc1-n1c(=O)c2c(c3c(N)ncnc31)CCCC2 | 48 | 8400 | – |
| COc1cccc(-n2c(=O)c3c(c4c(N)ncnc42)CC(C)(C)OC3)c1 | 38 | 14300 | – |
| Cc1ccc(O)cc1-n1c(=O)c2c(c3c(N)ncnc31)CCCC2 | – | 160 | IC50 [4]: 1380 nM; IC50 [5]: 864 nM; IC50 (Ephrin type-B receptor 4 [6]): 930 nM; IC50 [7]: 1620 nM; IC50 [8]: 338 nM; IC50 (Ephrin type-B receptor 4 [3]): 300 nM; inhibition [9]: inactive |

Reference: ChEMBL document CHEMBL2150975, “Discovery of a novel chemotype of tyrosine kinase inhibitors by fragment-based docking and molecular dynamics” (ACS Med Chem Lett, 2012)
